In ChEMBL document CHEMBL2016521, “Preparation, gram-negative antibacterial activity, and hydrolytic stability of novel siderophore-conjugated monocarbam diols” (ACS Med Chem Lett, 2011):
One block for each compound: values may come before it.

Experiments:
[1] = test system: Pseudomonas aeruginosa; assay: Antibacterial activity against Pseudomonas aeruginosa isolate 1091-05; format: functional
[2] = Chemical stability of the compound in phosphate buffer at pH 8 assessed as drug degradation at 1 uM after 100 hrs by HPLC analysis; format: physicochemical; details: read-out: Drug degradation
How it was run: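 Hydrolytic β-lactam ring-opening was followed in aqueous buffer at pH 8.0 and 37 °C over a 100 h incubation. The read-out was percent degradation.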

[3] = test system: Pseudomonas aeruginosa; assay: Antibacterial activity against low inoculum imipenem-sensitive Pseudomonas aeruginosa isolate 1091-05 infected in sc dosed neutropenic-C3H/HeN mouse assessed as mouse survival administered 4 hrs post infection followed by BID dosing for two days measured on day 10; format: functional; details: isolate 1091-05, sc, read-out: PD50
[4] = test system: Klebsiella pneumoniae; assay: Antibacterial activity against Klebsiella pneumoniae 1000-02; format: functional
[5] = Fraction unbound in mouse plasma at 1 uM by LC-MS/MS analysis; format: ADME, cell-free
[6] = Chemical stability of the compound in phosphate buffer at pH 6 at 1 uM after 24 hrs by HPLC analysis; format: physicochemical; details: pH 6, 24 h
How it was run: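 Hydrolytic stability of the β-lactam ring was measured in aqueous buffer at pH 6.0 and 37 °C.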

[7] = test system: Pseudomonas aeruginosa; assay: Antibacterial activity against Pseudomonas aeruginosa; format: functional
[8] = test system: Acinetobacter baumannii; assay: Antibacterial activity against Acinetobacter baumannii AB-3167; format: functional
[9] = test system: Pseudomonas aeruginosa; assay: Antibacterial activity against imipenem-sensitive Pseudomonas aeruginosa isolate 1091-05 infected in ip dosed SF-1 mouse assessed as survival of animal administered 0.5 and 4 hrs post infected measured on day 4; format: functional; details: isolate 1091-05, ip, read-out: PD50
[10] = test system: Pseudomonas aeruginosa; assay: Antibacterial activity against imipenem-sensitive Pseudomonas aeruginosa isolate 1091-05 infected in sc dosed neutropenic-C3H/HeN mouse assessed as mouse survival administered 4 hrs post infection followed by BID dosing for two days measured on day 10; format: functional; details: isolate 1091-05, sc, read-out: PD50
[11] = test system: Klebsiella pneumoniae; assay: Antimicrobial activity against extended spectrum beta-lactamase-producing Klebsiella pneumoniae; format: functional
[12] = test system: Pseudomonas aeruginosa; assay: Antibacterial activity against Pseudomonas aeruginosa clinical isolate; format: functional
[13] = test system: Pseudomonas aeruginosa; assay: Antibacterial activity against metallo-beta-lactamase producing Pseudomonas aeruginosa; format: functional
[14] = test system: Citrobacter freundii; assay: Antimicrobial activity against Citrobacter freundii; format: functional
[15] = test system: Escherichia coli; assay: Antimicrobial activity against extended spectrum beta-lactamase-producing Escherichia coli; format: functional
[16] = test system: Serratia marcescens; assay: Antimicrobial activity against Serratia marcescens; format: functional
[17] = test system: Stenotrophomonas maltophilia; assay: Antimicrobial activity against Stenotrophomonas maltophilia; format: functional
[18] = test system: Escherichia coli; assay: Antimicrobial activity against CTX-M-positive extended spectrum beta-lactamase-producing Escherichia coli; format: functional
[19] = test system: Acinetobacter sp.; assay: Antimicrobial activity against Acinetobacter sp.; format: functional
[20] = test system: Klebsiella aerogenes; assay: Antimicrobial activity against Enterobacter aerogenes; format: functional
[21] = test system: Klebsiella pneumoniae; assay: Antimicrobial activity against carbapenemase-producing Klebsiella pneumoniae; format: functional
[22] = test system: Escherichia coli; assay: Antimicrobial activity against Escherichia coli clinical isolate; format: functional
[23] = test system: Pseudomonas aeruginosa; assay: Antibacterial activity against Pseudomonas aeruginosa cystic fibrosis isolate; format: functional
[24] = test system: Klebsiella pneumoniae; assay: Antimicrobial activity against Klebsiella pneumoniae clinical isolate; format: functional

MIC [1]: 0.25 µg/mL
SMILES: CC(C)(O)Cn1c(-c2cc(=O)c(O)c[nH]2)nn(S(=O)(=O)[N-]C(=O)N2C[C@H](NC(=O)/C(=N\OC(C)(C)C(=O)[O-])c3csc(N)n3)C2=O)c1=O.[Na+].[Na+]

SMILES: C[C@H]1[C@H](NC(=O)/C(=N\OC(C)(C)C(=O)[O-])c2csc(N)n2)C(=O)N1C(=O)[N-]S(=O)(=O)n1nc(-c2cc(=O)c(O)c[nH]2)n(C[C@@H](O)CO)c1=O.[Na+].[Na+]
degraded at 100 h, 1 µM [2]: 20%
ED50 [3]: 1.4 mg/kg
MIC [4]: 0.5 µg/mL
fraction unbound at 1 µM [5]: 0.51
MIC [1]: 0.25 µg/mL
Stability [6]: Stable
MIC90 [7]: 0.5 µg/mL
MIC [8]: 2 µg/mL

SMILES: Cn1c(-c2cc(=O)c(O)c[nH]2)nn(S(=O)(=O)[N-]C(=O)N2C[C@H](NC(=O)/C(=N\OC(C)(C)C(=O)[O-])c3csc(N)n3)C2=O)c1=O.[Na+].[Na+]
MIC [4]: 0.5 µg/mL
fraction unbound at 1 µM [5]: 0.26
MIC [1]: 0.5 µg/mL
ED50 [9]: 4 mg/kg
MIC90 [7]: 2 µg/mL
MIC [8]: 1 µg/mL
ED50 [10]: > 150 mg/kg

SMILES: CC(C)(O/N=C(\C(=O)N[C@H]1CN(C(=O)[N-]S(=O)(=O)n2nc(-c3cc(=O)c(O)c[nH]3)n(C[C@H](O)CO)c2=O)C1=O)c1csc(N)n1)C(=O)[O-].[Na+].[Na+]
MIC [4]: 0.5 µg/mL
MIC [1]: 0.125 µg/mL
MIC90 [7]: 1 µg/mL
MIC [8]: 0.5 µg/mL
ED50 [10]: 18.6 mg/kg

MIC [1]: 0.25 µg/mL
SMILES: CC(C)(O/N=C(\C(=O)N[C@H]1CN(C(=O)[N-]S(=O)(=O)n2nc(-c3cc(=O)c(O)c[nH]3)n(CC(F)(F)F)c2=O)C1=O)c1csc(N)n1)C(=O)[O-].[Na+].[Na+]

SMILES: COCCn1c(-c2cc(=O)c(O)c[nH]2)nn(S(=O)(=O)[N-]C(=O)N2C[C@H](NC(=O)/C(=N\OC(C)(C)C(=O)[O-])c3csc(N)n3)C2=O)c1=O.[Na+].[Na+]
MIC [4]: 0.5 µg/mL
MIC [1]: 0.5 µg/mL
MIC90 [7]: 1 µg/mL
MIC [8]: 4 µg/mL
ED50 [10]: > 70.8 mg/kg

SMILES: CC(C)(O/N=C(\C(=O)N[C@H]1CN(C(=O)[N-]S(=O)(=O)n2nc(-c3cc(=O)c(O)c[nH]3)n(C[C@@H](O)CO)c2=O)C1=O)c1csc(N)n1)C(=O)[O-].[Na+].[Na+]
degraded at 100 h, 1 µM [2]: 50%
MIC50 [11]: 0.5 µg/mL
MIC90 [11]: 8 µg/mL
ED50 [3]: 6.9 mg/kg
MIC [4]: 0.5 µg/mL
MIC50 [12]: 0.125 µg/mL
MIC90 [12]: 0.5 µg/mL
MIC50 [13]: 0.125 µg/mL
MIC90 [13]: 0.5 µg/mL
MIC50 [14]: 0.5 µg/mL
MIC90 [14]: 2 µg/mL
MIC50 [15]: 0.25 µg/mL
MIC90 [15]: 2 µg/mL
MIC50 [16]: 0.125 µg/mL
MIC90 [16]: 0.5 µg/mL
MIC50 [17]: 1 µg/mL
MIC90 [17]: 2 µg/mL
MIC50 [18]: 0.25 µg/mL
MIC90 [18]: 2 µg/mL
fraction unbound at 1 µM [5]: 0.46
MIC [1]: 0.125 µg/mL
MIC50 [19]: 16 µg/mL
MIC90 [19]: > 64 µg/mL
MIC50 [20]: 0.125 µg/mL
MIC90 [20]: 0.25 µg/mL
MIC50 [21]: 0.5 µg/mL
MIC90 [21]: 8 µg/mL
MIC50 [22]: 0.25 µg/mL
MIC90 [22]: 2 µg/mL
Stability [6]: Stable
ED50 [9]: < 1 mg/kg
MIC50 [23]: 0.125 µg/mL
MIC90 [23]: 0.5 µg/mL
MIC90 [7]: 0.5 µg/mL
MIC [8]: 0.5 µg/mL
ED50 [10]: 20.6 mg/kg
MIC50 [24]: 0.5 µg/mL
MIC90 [24]: 8 µg/mL

SMILES: CC(C)(O/N=C(\C(=O)N[C@H]1CN(C(=O)[N-]S(=O)(=O)n2nc(-c3cc(=O)c(O)c[nH]3)n(CC(N)=O)c2=O)C1=O)c1csc(N)n1)C(=O)[O-].[Na+].[Na+]
MIC [4]: 1 µg/mL
MIC [1]: 0.125 µg/mL
MIC90 [7]: 1 µg/mL
MIC [8]: 1 µg/mL
ED50 [10]: 25 mg/kg

SMILES: C[C@H](O)Cn1c(-c2cc(=O)c(O)c[nH]2)nn(S(=O)(=O)[N-]C(=O)N2C(=O)[C@@H](NC(=O)/C(=N\OC(C)(C)C(=O)[O-])c3csc(N)n3)[C@@H]2C)c1=O.[Na+].[Na+]
MIC [4]: 1 µg/mL
MIC [1]: 0.25 µg/mL
MIC90 [7]: 0.5 µg/mL
MIC [8]: 4 µg/mL
ED50 [10]: 21.3 mg/kg

MIC [1]: 8 µg/mL
SMILES: Cc1cc(Cn2c(-c3cc(=O)c(O)c[nH]3)nn(S(=O)(=O)[N-]C(=O)N3C[C@H](NC(=O)/C(=N\OC(C)(C)C(=O)[O-])c4csc(N)n4)C3=O)c2=O)nn1C.[Na+].[Na+]
